In ChEMBL document CHEMBL1121573, “2-(Aminomethyl)phenols, a new class of saluretic agents. 1. Effects of nuclear substitution” (J Med Chem, 1980):

Tests used:
[1] = tested on: Rattus norvegicus; assay: Oral diuretic activity was evaluated by measuring Na+ excretion in Rat at 9 mg/kg […] ( 0 - 5 hr); type: ADME, organism-based, Urine; parameters: dose 9 mg/kg
How it was run: (§1)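 Female Charles-River rats (150–170 g) were kept overnight on a sugar diet with water ad libitum. Compound was dissolved in DMF, then diluted with water containing Tween 80 (3 drops/100 mL) to a final 4% DMF, and given po in 5.0 mL. Rats were housed three per metabolism cage. Urine from 0–5 h was analysed for Na+, K+ and Cl−, with concurrent placebo controls. Values are mequiv × 100 per cage, geometric mean of three cages per dose.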

[2] = tested on: Canis familiaris; assay: Oral diuretic activity was evaluated by measuring Na+ excretion in dog at 1 mg/kg after ip administration ( 0 - 6 hr); type: ADME, organism-based, Canis lupus familiaris, Urine; parameters: dose 1 mg/kg, route intraperitoneal; conditions: in vivo
How it was run: (§2)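 Spontaneous urine was pooled with bladder urine collected by catheterization at 6 h. Volume was measured and Na+, K+ and Cl− were determined by standard methods. Values are geometric means.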

[3] = tested on: Canis familiaris; assay: Oral diuretic activity was evaluated by measuring Na+ excretion in dog at 2 mg/kg after […] ( 0 - 6 hr); type: ADME, organism-based, Canis lupus familiaris, Urine; parameters: dose 2 mg/kg; conditions: in vivo
How it was run: (§3)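 Dogs; spontaneous urine was pooled with bladder urine drained by catheter at the end of 6 h. Urine volume was measured, and aliquots were assayed for Na+, K+ and Cl− by standard methods. Values are geometric means, expressed as mequiv over 0–6 h.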

[4] = tested on: Canis familiaris; assay: Oral diuretic activity was evaluated by measuring K+ excretion in dog at 5 mg/kg after ip administration ( 0 - 6 hr); type: ADME, organism-based, Canis lupus familiaris, Urine; parameters: dose 5 mg/kg, route intraperitoneal; conditions: in vivo; how it was run: as §2
[5] = tested on: Rattus norvegicus; assay: Oral diuretic activity was evaluated by measuring Na+ excretion in Rat at 27 mg/kg […] ( 0 - 5 hr); type: ADME, organism-based, Urine; parameters: dose 27 mg/kg; how it was run: as §1
[6] = tested on: Rattus norvegicus; assay: Oral diuretic activity was evaluated by measuring Na+ excretion in Rat at 3 mg/kg […] ( 0 - 5 hr); type: ADME, organism-based, Urine; parameters: dose 3 mg/kg; how it was run: as §1
[7] = tested on: Canis familiaris; assay: Oral diuretic activity was evaluated by measuring Na+ excretion in dog at 5 mg/kg after […] ( 0 - 6 hr); type: ADME, organism-based, Canis lupus familiaris, Urine; parameters: dose 5 mg/kg; conditions: in vivo; how it was run: as §3
[8] = tested on: Canis familiaris; assay: Compound administered intravenously at a dose of 5 mg/kg was evaluated for salidiuretic activity measured as sodium ion excretion in Dog; type: ADME, organism-based, Canis lupus familiaris, Urine; parameters: dose 5 mg/kg, route intravenous; conditions: in vivo, iv
How it was run: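 Conditioned female mongrel dogs, postabsorptive, water-loaded (500 mL po) 1 h before sodium pentobarbital anesthesia (30 mg/kg iv). Bladder catheter; creatinine 4 g sc; phosphate–mannitol buffer pH 7.4 infused (3.0 mL/min) throughout. […] Urine Na+ measured; response scored 0–6.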

[9] = tested on: Canis familiaris; assay: Oral diuretic activity was evaluated by measuring K+ excretion in dog at 2 mg/kg after ip administration ( 0 - 6 hr); type: ADME, organism-based, Canis lupus familiaris, Urine; parameters: route intraperitoneal, dose 2 mg/kg; conditions: in vivo; how it was run: as §2
[10] = tested on: Rattus norvegicus; assay: Oral diuretic activity was evaluated by measuring K+ excretion in Rat at 3 mg/kg […] ( 0 - 5 hr); type: ADME, organism-based, Urine; parameters: dose 3 mg/kg
How it was run: (§4)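 Female Charles-River rats (150–170 g) were kept overnight on a sugar diet with water ad libitum. Test substance was dissolved in DMF and diluted with water containing Tween 80 to a final 4% DMF vehicle, then given po in 5.0 mL. Rats were housed three per metabolism cage, and 0–5 h urine was assayed for Na⁺, K⁺ and Cl⁻ alongside concurrent placebo groups. Values are mequiv × 100 per cage, geometric means of three cages per dose.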

[11] = tested on: Rattus norvegicus; assay: Oral diuretic activity was evaluated by measuring K+ excretion in Rat at 81 mg/kg […] ( 0 - 5 hr); type: ADME, organism-based, Urine; parameters: dose 81 mg/kg; how it was run: as §4
[12] = tested on: Rattus norvegicus; assay: Oral diuretic activity was evaluated by measuring K+ excretion in Rat at 9 mg/kg after […] ( 0 - 5 hr); type: ADME, organism-based, Urine; parameters: dose 9 mg/kg; conditions: in vivo; how it was run: as §4
[13] = tested on: Canis familiaris; assay: Oral diuretic activity was evaluated by measuring K+ excretion in dog at 1 mg/kg after […] ( 0 - 6 hr); type: ADME, organism-based, Canis lupus familiaris, Urine; parameters: dose 1 mg/kg; conditions: in vivo; how it was run: as §2
[14] = tested on: Rattus norvegicus; assay: Evaluated for salidiuretic activity measured as sodium ion excretion in Rat, administered orally at a dose of 50 mg/kg; type: functional, Urine; parameters: unit not given beside the values; conditions: route oral
How it was run: (§5)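 Female Charles-River rats (150–170 g), overnight on sugar diet with water ad libitum. Compound dissolved in DMF, diluted with water containing Tween 80 (final 4% DMF), given po in 5.0 mL; concurrent vehicle placebo. Three rats per metabolism cage; 0–5 h urine analysed for Na+, K+, Cl-. Values: mequiv × 100 per cage, geometric means of three cages per dose; scored 0–6 by Na+.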

[15] = Compound administered orally at a dose of 5 mg/kg was evaluated for salidiuretic activity measured as sodium ion excretion in Rat; type: organism-based; parameters: dose 5 mg/kg; conditions: Urine; how it was run: as §5
[16] = tested on: Canis familiaris; assay: Oral diuretic activity was evaluated by measuring Cl- excretion in dog at 5 mg/kg after […] ( 0 - 6 hr); type: ADME, organism-based, Canis lupus familiaris, Urine; parameters: dose 5 mg/kg, route intraperitoneal; conditions: in vivo
[17] = Evaluated for salidiuretic activity measured as sodium ion excretion in Rat, administered orally at a dose of 16.5 mg/kg; type: organism-based; parameters: dose 16.5 mg/kg; conditions: Urine; how it was run: as §5
[18] = tested on: Rattus norvegicus; assay: Oral diuretic activity was evaluated by measuring Cl- excretion in Rat at 27 mg/kg after […] ( 0 - 5 hr); type: ADME, organism-based, Urine; parameters: dose 27 mg/kg, route intraperitoneal; conditions: in vivo
[19] = tested on: Canis familiaris; assay: Oral diuretic activity was evaluated by measuring Cl- excretion in dog at 2 mg/kg after […] ( 0 - 6 hr); type: ADME, organism-based, Canis lupus familiaris, Urine; parameters: dose 2 mg/kg, route intraperitoneal; conditions: in vivo
[20] = tested on: Rattus norvegicus; assay: Oral diuretic activity was evaluated by measuring Cl- excretion in Rat at 3 mg/kg after […] ( 0 - 5 hr); type: ADME, organism-based, Urine; parameters: dose 3 mg/kg, route intraperitoneal; conditions: in vivo
[21] = tested on: Rattus norvegicus; assay: Oral diuretic activity was evaluated by measuring Cl- excretion in Rat at 9 mg/kg […] ( 0 - 5 hr); type: ADME, organism-based, Urine; parameters: dose 9 mg/kg; conditions: in vivo; how it was run: as §4
[22] = tested on: Canis familiaris; assay: Oral diuretic activity was evaluated by measuring Cl- excretion in dog at 1 mg/kg after […] ( 0 - 6 hr); type: ADME, organism-based, Canis lupus familiaris, Urine; parameters: dose 1 mg/kg, route intraperitoneal; conditions: in vivo
[23] = organism: Rattus norvegicus; assay: Time taken for the decrease in arterial pressure was measured; type: functional, Artery
[24] = tested on: Rattus norvegicus; assay: Maximum fall in mean arterial blood pressure was measured in SH rats when compound was administered at 20 mg/kg perorally; type: functional; conditions: route oral
[25] = tested on: Rattus norvegicus; assay: Maximum fall in mean arterial blood pressure was measured in SH rats when compound was administered at 40 mg/kg perorally; type: functional; conditions: route oral
[26] = tested on: Rattus norvegicus; assay: Oral diuretic activity was evaluated by measuring K+ excretion in Rat at 27 mg/kg after po administration ( 0 - 5 hr); conditions: in vivo
[27] = tested on: Rattus norvegicus; assay: Oral diuretic activity was evaluated by measuring Cl- excretion in Rat at 81 mg/kg after po administration ( 0 - 5 hr); conditions: in vivo
[28] = tested on: Rattus norvegicus; assay: Compound administered orally at a dose of 1 mg/kg was evaluated for salidiuretic activity measured as sodium ion excretion in Rat; conditions: in vivo, po

Diuretic activity [1]: 2.68 | Diuretic activity [2]: 28.38 | Diuretic activity [3]: 40.38 | Diuretic activity [4]: 10.38 | Diuretic activity [5]: 3.16 | Diuretic activity [6]: 1.75 | Diuretic activity [7]: 43.13 | Diuretic activity [8]: > 900 | Diuretic activity [9]: 9.13 | Diuretic activity [10]: 0.52 | Diuretic activity [11]: 0.9 | Diuretic activity [12]: 0.71 | Diuretic activity [13]: 6.5 | Diuretic activity [16]: 54.25 | Diuretic activity [18]: 4.31 | Diuretic activity [19]: 51.63 | Diuretic activity [20]: 2.4 | Diuretic activity [21]: 3.7 | Diuretic activity [22]: 38.25 | Diuretic activity [26]: 0.94 | Diuretic activity [27]: 4.87 | Diuretic activity [28]: 2.1
SMILES: CC(C)(C)c1cc(Cl)c(O)c(CN)c1.Cl
Diuretic activity [14]: 3.9 | Diuretic activity [15]: 3.6 | Diuretic activity [17]: 4.2 | Duration [23]: 24 h | MAP [24]: 9 mmHg | MAP [25]: 35 mmHg
